In ChEMBL document CHEMBL4627249, “New modification strategy of matrine as Hsp90 inhibitors based on its specific L conformation for cancer treatment” (Bioorg Med Chem, 2020):
Activity calls are given as the source filed them. The rule behind the calls is not given here.

Tests used:
HeLa [1] = test: Induction of apoptosis in human HeLa cells assessed as early apoptotic cells at 5 uM after 48 hrs by Annexin V/propidium iodide staining based assay (reference value: 3.22 %); assay type: functional
Method in brief: (§1)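 HeLa cells were seeded at 2 × 10^5 per well in six-well plates and left overnight. They were then treated with 5, 10 or 20 µM for 48 h. Annexin V-FITC/PI staining was done with a commercial kit per its instructions. Early and late apoptotic fractions are given as cumulative percentages relative to untreated control.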

HeLa [2] = test: Cell cycle arrest in human HeLa cells assessed as accumulation of cells at S phase at 10 uM after 48 hrs by RNase/PI-staining based flow cytometric analysis (reference value: 17.24 %); assay type: functional
HeLa [3] = test: Induction of apoptosis in human HeLa cells assessed as early apoptotic cells at 20 uM after 48 hrs by Annexin V/propidium iodide staining based assay (reference value: 3.22 %); assay type: functional; method in brief: as §1
HeLa [4] = test: Induction of apoptosis in human HeLa cells assessed as increase in cleaved caspase 3 protein expression after 48 hrs by Western blot analysis; assay type: functional, cell-based
Method in brief: (§2)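 HeLa cells were treated 48 h with 12.5, 25 or 50 µM, or with DMSO vehicle. Cells were lysed 30 min in RIPA buffer with protease inhibitor cocktail and spun at 12,000 rpm for 15 min at 4 °C. Proteins were run on 6-15% SDS-PAGE and moved to nitrocellulose. Membranes were blocked in 5% non-fat milk in TBS, probed with primary and secondary antibodies, and imaged by chemiluminescence.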

HeLa [5] = test: Induction of apoptosis in human HeLa cells assessed as decrease in Bcl-2 protein expression after 48 hrs by Western blot analysis; assay type: functional, cell-based; method in brief: as §2
HeLa [6] = test: Induction of apoptosis in human HeLa cells assessed as necrotic cells at 10 uM after 48 hrs by Annexin V/propidium iodide staining based assay (reference value: 0 %); assay type: functional; method in brief: as §1
HeLa [7] = test: Induction of apoptosis in human HeLa cells assessed as decrease in protected caspase 3 protein expression after 48 hrs by Western blot analysis; assay type: functional, cell-based; method in brief: as §2
HeLa [8] = test: Cell cycle arrest in human HeLa cells assessed as accumulation of cells at G0/G1 phase at 20 uM after 48 hrs by RNase/PI-staining based flow cytometric analysis (reference value: 71.07 %); assay type: functional
MDA-MB-231 = test: Antiproliferative activity against human MDA-MB-231 cells assessed as reduction in cell viability after 48 hrs by MTT assay; assay type: functional, cell-based; conditions: MDA-MB-231, 48 h
HeLa [9] = test: Induction of apoptosis in human HeLa cells assessed as late apoptotic cells at 20 uM after 48 hrs by Annexin V/propidium iodide staining based assay (reference value: 1.75 %); assay type: functional; method in brief: as §1
[10] = target: T1, Heat shock protein HSP90 (Homo sapiens) (UniProt P07900+P08238)
HeLa [11] = test: Cell cycle arrest in human HeLa cells assessed as accumulation of cells at S phase at 5 uM after 48 hrs by RNase/PI-staining based flow cytometric analysis (reference value: 17.24 %); assay type: functional
HeLa [12] = test: Cell cycle arrest in human HeLa cells assessed as accumulation of cells at G2/M phase at 10 uM after 48 hrs by RNase/PI-staining based flow cytometric analysis (reference value: 11.69 %); assay type: functional
HeLa [13] = test: Cell cycle arrest in human HeLa cells assessed as accumulation of cells at G0/G1 phase at 5 uM after 48 hrs by RNase/PI-staining based flow cytometric analysis (reference value: 71.07 %); assay type: functional
HeLa [14] = test: Cell cycle arrest in human HeLa cells assessed as accumulation of cells at S phase after 48 hrs by RNase/PI-staining based flow cytometric analysis; assay type: functional
HeLa [15] = test: Induction of apoptosis in human HeLa cells assessed as viable cells at 5 uM after 48 hrs by Annexin V/propidium iodide staining based assay (reference value: 95.03 %); assay type: functional; conditions: read-out: Activity; method in brief: as §1
HeLa [16] = test: Cell cycle arrest in human HeLa cells assessed as accumulation of cells at S phase at 20 uM after 48 hrs by RNase/PI-staining based flow cytometric analysis (reference value: 17.24 %); assay type: functional
HeLa [17] = test: Induction of apoptosis in human HeLa cells assessed as late apoptotic cells at 5 uM after 48 hrs by Annexin V/propidium iodide staining based assay (reference value: 1.75 %); assay type: functional; method in brief: as §1
HeLa [18] = test: Cell cycle arrest in human HeLa cells assessed as accumulation of cells at G2/M phase at 5 uM after 48 hrs by RNase/PI-staining based flow cytometric analysis (reference value: 11.69 %); assay type: functional
HeLa [19] = test: Induction of apoptosis in human HeLa cells assessed as accumulation of […] cells at 5 uM after 48 hrs by Annexin V/propidium iodide staining based assay (reference value: 0 %); assay type: functional; method in brief: as §1
[20] = target: T1, Heat shock protein HSP90 (Homo sapiens); test: Inhibition of Hsp90 in human Hela cells assessed as down regulation of Hsp90 protein expression at 12.5 uM to 50 uM after 48 hrs by Western blot analysis; assay type: cell-based; method in brief: as §2
HeLa [21] = test: Induction of apoptosis in human HeLa cells assessed as late apoptotic cells at 10 uM after 48 hrs by Annexin V/propidium iodide staining based assay (reference value: 1.75 %); assay type: functional; method in brief: as §1
HeLa [22] = test: Induction of apoptosis in human HeLa cells assessed as increase in ratio of Bax to Bcl-2 protein expression 12.5 to 50 uM after 48 hrs by Western blot analysis; assay type: functional, cell-based; method in brief: as §2
HeLa [23] = test: Cell cycle arrest in human HeLa cells assessed as accumulation of cells at G0/G1 phase at 10 uM after 48 hrs by RNase/PI-staining based flow cytometric analysis analysis (reference value: 71.07 %); assay type: functional
HeLa [24] = test: Induction of apoptosis in human HeLa cells assessed as viable cells at 20 uM after 48 hrs by Annexin V/propidium iodide staining based assay (reference value: 95.03 %); assay type: functional; conditions: read-out: Activity; method in brief: as §1
HeLa [25] = test: Induction of apoptosis in human HeLa cells assessed as necrotic cells at 20 uM after 48 hrs by Annexin V/propidium iodide staining based assay (reference value: 0 %); assay type: functional; method in brief: as §1
HeLa [26] = test: Induction of apoptosis in human HeLa cells assessed as early apoptotic cells at 10 uM after 48 hrs by Annexin V/propidium iodide staining based assay (reference value: 3.22 %); assay type: functional; method in brief: as §1
HeLa [27] = test: Induction of apoptosis in human HeLa cells assessed as increase in Bax protein expression after 48 hrs by Western blot analysis; assay type: functional, cell-based; method in brief: as §2
HeLa [28] = test: Cell cycle arrest in human HeLa cells assessed as accumulation of cells at G2/M phase at 20 uM after 48 hrs by RNase/PI-staining based flow cytometric analysis (reference value: 11.69 %); assay type: functional
HepG2 = test: Antiproliferative activity against human HepG2 cells assessed as reduction in cell viability after 48 hrs by MTT assay; assay type: functional, cell-based; conditions: HepG2, 48 h
Method in brief: (§3)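 HepG2 or HeLa cells in DMEM with 10% FBS and 1% penicillin-streptomycin were preincubated 24 h (37 °C, 5% CO2). They were then exposed for 48 h to 1, 5, 10, 20, 50 and 100 µM, diluted in medium from DMSO stocks. MTT (5 mg/mL, 20 µL) was added for 4 h, formazan dissolved in DMSO, and A490 read. Each concentration was run in triplicate. IC50 is the mean from dose-response curves of at least three independent experiments; cisplatin was the positive control.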

HeLa [29] = test: Antiproliferative activity against human HeLa cells assessed as reduction in cell viability after 48 hrs by MTT assay; assay type: functional, cell-based; method in brief: as §3
HeLa [30] = test: Induction of apoptosis in human HeLa cells assessed as viable cells at 10 uM after 48 hrs by Annexin V/propidium iodide staining based assay (reference value: 95.03 %); assay type: functional; conditions: read-out: Activity; method in brief: as §1

Structure (SMILES): Nc1c2c(nc3ccc(C(F)(F)F)cc13)N1C[C@@H]3CCCN4CCC[C@@H]([C@H]34)[C@H]1CC2
- Activity (HeLa [1]): 17.51%
- Activity (HeLa [2]): 26.67%
- Activity (HeLa [3]): 38.07%
- Activity (HeLa [4]): Dose-dependent effect
- Activity (HeLa [5]): Dose-dependent effect
- Activity (HeLa [6]): 4.06%
- Activity (HeLa [7]): Dose-dependent effect
- Activity (HeLa [8]): 56.95%
- IC50 (MDA-MB-231): 22.1 µM
- Activity (HeLa [9]): 21.17%
- ΔTm [10]: 10.9 °C
- Activity (HeLa [11]): 21.64%
- Activity (HeLa [12]): 10.86%
- Activity (HeLa [13]): 65.53%
- Activity (HeLa [14]): Dose-dependent effect
- viability at 5 µM (HeLa [15]): 72%
- Activity (HeLa [16]): 40.12%
- Activity (HeLa [17]): 8.79%
- Activity (HeLa [18]): 12.83%
- Activity (HeLa [19]): 8.79%
- inhibition [20]: Active
- Activity (HeLa [21]): 17.3%
- Activity (HeLa [22]): Active
- Activity (HeLa [23]): 62.47%
- viability at 20 µM (HeLa [24]): 38.1%
- Activity (HeLa [25]): 2.62%
- Activity (HeLa [26]): 28.57%
- Activity (HeLa [27]): Dose-dependent effect
- Activity (HeLa [28]): 2.93%
- IC50 (HepG2): 16.1 µM
- IC50 (HeLa [29]): 19.6 µM
- viability at 10 µM (HeLa [30]): 50.1%
